Rows were chosen to be rich in hits. Some 2.3% of all compounds tested hit in one or more screens of this group.
sPLA2-III inh: Inhibits HGIII-sPLA2 liposome hydrolysis, primary screen; Q9NZ20; 370,000 compounds, 0.56% hits; inhibition, % at 12.2 µM; QFRET BODIPY PC-A2 liposome hydrolysis, fluorescence;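 active means inhibition above mean plus 3 SD of compounds lying within the high and low control bounds, cut at about 19% in these data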;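 further: 0% = median of test compound wells and 100% = no enzyme DMSO wells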
ARFGAP1 inhibitor: inhibitors of rat ARFGAP1. Arfgap1-stimulated ARF1 GTP hydrolysis, GDP FP detection. AID 651572. 360,000 compounds, 0.26% hits. Q62848. inhibition, % at 16.5 µM;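 active means inhibition above a per-plate limit, mean inhibition of low control wells plus 3 SD, cut at about 25% in these data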;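 further: 0% = DMSO wells with enzyme and 100% = wells lacking Arfgap1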
Target sequence (Q62848 1-136 limits assumed): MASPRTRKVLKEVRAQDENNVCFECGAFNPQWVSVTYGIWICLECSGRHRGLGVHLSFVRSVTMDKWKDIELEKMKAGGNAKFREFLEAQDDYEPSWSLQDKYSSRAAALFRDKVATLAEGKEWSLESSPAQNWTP
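material = rat Arfgap1 catalytic domain, aa 1-136 | also added = human ARF1(Δ1-17)-GTP substrate | compound dosing = one concentration, 16.5 µM, DMSO 1.26% | times = GTP hydrolysis reaction 2 h at 25 °C | measured by = FP, GDP Alexa 633 tracer displaced from anti-GDP antibody, 620/688 nm | evaluation = percent inhibition of Arfgap1-stimulated GTP hydrolysis | replication = single well per compound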
Calb FLC: C. albicans growth modulation with fluconazole | C. albicans CaCi-2 + fluconazole, Alamar Blue growth, 48 h | growth inhibition, % (concentration not given with the values) | 300,000 compounds, 0.57% hits | AID 1979;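 active means growth inhibition above about 58% in most replicates, limit read from the data, passing the limit was not always enough; inconclusive means exactly half the replicates above a set limit; inactive means most replicates below a set limit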;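 further: all wells also contain fluconazole at 8 µg/ml as a sub-toxic cotreatment; 0% = median of DMSO wells and 100% = median of geldanamycin control wells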
ASAP1 GAP inh: inhibitors of human ASAP1 ArfGAP activity; ASAP1-stimulated ARF1 GTP hydrolysis, GDP FP detection; inhibition, % at 16.5 µM; 360,000 compounds, 0.19% hits; AID 624377; in the data active means inhibition above about 25%;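 further: 0% = vehicle with enzyme and substrate and 100% = no enzyme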
Target sequence (Q9ULH1 325-724 limits assumed): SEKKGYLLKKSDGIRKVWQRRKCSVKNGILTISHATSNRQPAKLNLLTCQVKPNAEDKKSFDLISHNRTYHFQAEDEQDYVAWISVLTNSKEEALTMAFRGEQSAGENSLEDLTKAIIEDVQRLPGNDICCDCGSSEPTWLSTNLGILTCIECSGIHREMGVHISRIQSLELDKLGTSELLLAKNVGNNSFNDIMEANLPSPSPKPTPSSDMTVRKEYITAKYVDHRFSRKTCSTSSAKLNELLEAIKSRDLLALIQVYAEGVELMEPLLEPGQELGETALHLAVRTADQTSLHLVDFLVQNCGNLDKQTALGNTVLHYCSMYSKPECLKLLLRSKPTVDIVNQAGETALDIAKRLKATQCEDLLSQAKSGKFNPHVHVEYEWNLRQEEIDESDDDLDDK
SKKanGAS inh: inhibitors of SKKanGAS S. pyogenes growth in kanamycin (SK-promoter or general growth effect); inhibition, % at 7.5 µM; 300,000 compounds, 1.3% hits; BacTiter-Glo, 6 h;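 active means mean replicate score, as percent of positive control median, at least 50; inconclusive means mean below 50 but one replicate at or above 50; inactive means mean and every replicate below 50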;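 further: strain carries kanamycin resistance gene driven by streptokinase promoter and grows in 40 µg/ml kanamycin; loss of luminescence reflects streptokinase promoter inhibition or plain growth inhibition; 0% = median of DMSO wells and 100% = positive control at its reference dose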
The depositor's hits bear a star.

`CCOC(=O)[C@]12CCCC=C1N(CCc1ccc(OC)c(OC)c1)C(=O)[C@H](CC(=O)NCCc1ccccc1OC)C2` gave sPLA2-III inh -13, ARFGAP1 inhibitor -8 and ASAP1 GAP inh -5.
Screening Cc1cc2nc(N3C(=O)CNC3=S)sc2cc1C returned sPLA2-III inh -4, ARFGAP1 inhibitor -3, Calb FLC 56, ASAP1 GAP inh 7 and SKKanGAS inh 85*.
Screening COc1cc(NC(=O)C2CCCN(S(=O)(=O)c3ccccc3[N+](=O)[O-])C2)cc(OC)c1 (stereo unspecified) returned sPLA2-III inh -26.
CCOC(=O)c1ccc(NC(=O)C2COc3ccccc3O2)cc1 (stereo unspecified) was read as sPLA2-III inh -7, ARFGAP1 inhibitor -5, Calb FLC 5, ASAP1 GAP inh 4 and SKKanGAS inh -2.
Screening CCOc1cc(CCNC(=O)c2cc(-c3ccccc3)c(N3CCOCC3)s2)ccc1OC returned sPLA2-III inh 14.
`Cc1ccc(Cn2nnc3c(=O)[nH]c(C4CCN(S(=O)(=O)c5ccc(C)cc5)CC4)nc32)cc1` gave sPLA2-III inh -70, ARFGAP1 inhibitor -12, Calb FLC 111* and ASAP1 GAP inh -2.
For O=C1CCCC2=C1C(c1ccc(Cl)cc1)C1C(=O)c3ccccc3C1=N2 (stereo unspecified) the results were sPLA2-III inh 4, ARFGAP1 inhibitor 3, Calb FLC 17, ASAP1 GAP inh 12 and SKKanGAS inh 24.
O=C(CSc1nnc(-c2ccc(Br)cc2)o1)Nc1cccc(C(=O)O)c1 was read as sPLA2-III inh 4, ARFGAP1 inhibitor 5, Calb FLC 2, ASAP1 GAP inh -6 and SKKanGAS inh 1.
Screening CCCCNc1c(-c2ccc(SC(C)CC)c(OC)c2)nc2ccc(Cl)cn12 (stereo unspecified) returned sPLA2-III inh -2, ARFGAP1 inhibitor 10 and ASAP1 GAP inh -5.
CCc1ccc(S(=O)(=O)/N=C2\C=C(Nc3ccc(O)cc3)C(=O)c3ccccc32)cc1 was read as Calb FLC 13 and SKKanGAS inh 109*.
Screening S=C(Nc1ccc(Oc2ccccc2)cc1)NC1CCCCC1 returned sPLA2-III inh 8, ARFGAP1 inhibitor 7, Calb FLC 0, ASAP1 GAP inh 3 and SKKanGAS inh 54*.
Screening OC(CNCc1ccco1)Cn1c2ccc(Br)cc2c2cc(Br)ccc21 (stereo unspecified) returned sPLA2-III inh 1, ARFGAP1 inhibitor 5, Calb FLC 5, ASAP1 GAP inh 11 and SKKanGAS inh 52*.
CCCn1c(Nc2nc3ccccc3n2C)nc2ccccc21 was read as sPLA2-III inh 14, ARFGAP1 inhibitor 9, Calb FLC 102*, ASAP1 GAP inh 9 and SKKanGAS inh 9.
Clc1cccc(Nc2ncnc3c2cnn3-c2ccccc2)c1 was read as sPLA2-III inh -30, ARFGAP1 inhibitor 15, Calb FLC 3, ASAP1 GAP inh -12 and SKKanGAS inh 64*.
COc1cc(/C=C2/C(=O)NN(c3ccc(Cl)cc3)C2=O)cc(OC)c1O was read as sPLA2-III inh -11, ARFGAP1 inhibitor -10, Calb FLC 90*, ASAP1 GAP inh 5 and SKKanGAS inh -1.
For C/C(=N\Nc1ccc(Cl)cc1)c1c(O)cc(C)oc1=O the results were sPLA2-III inh -9, ARFGAP1 inhibitor -18, Calb FLC 125*, ASAP1 GAP inh -2 and SKKanGAS inh 6.
For CC(=O)NC(c1ccc(N(C)C)cc1)c1cc(Cl)c2cccnc2c1O (stereo unspecified) the results were sPLA2-III inh 13, ARFGAP1 inhibitor -6 and ASAP1 GAP inh -4.
For Cc1ccc(NC(=S)NCCc2ccc(F)cc2)c(C)c1 the results were sPLA2-III inh 2, ARFGAP1 inhibitor -10, Calb FLC -6, ASAP1 GAP inh -7 and SKKanGAS inh -1.
For O=C(Nc1cc(C(F)(F)F)cc(C(F)(F)F)c1)O[C@@H]1c2ccccc2[C@@H]2Cc3csc[n+]3[C@H]12 the results were sPLA2-III inh 14, ARFGAP1 inhibitor 8 and ASAP1 GAP inh 9.
For CCCCNC(=O)C1(C)CCCCN1C(=O)c1cc(-c2ccccc2)cs1 (stereo unspecified) the results were sPLA2-III inh -4, ARFGAP1 inhibitor -2 and ASAP1 GAP inh -9.
For Cc1cc(C)cc(N(CC(=O)NC2CCC(C)CC2)S(=O)(=O)c2ccc(Cl)s2)c1 (stereo unspecified) the results were sPLA2-III inh 5.
Screening COc1ccnc(Oc2cccc(C(F)(F)F)c2)c1C(=O)N/C=N/OCc1ccccc1F returned sPLA2-III inh -5, ARFGAP1 inhibitor 11, Calb FLC 108*, ASAP1 GAP inh -9 and SKKanGAS inh -16.
For CCn1c(C)nc2cc(-c3nc4n(n3)Cc3ccccc3-4)ccc21 the results were Calb FLC 13 and SKKanGAS inh 65*.
For COc1ccc(C2C(C(=O)N3CCN(c4ccccc4C)CC3)CC(=O)N2c2ccc(OC)cc2)cc1 (stereo unspecified) the results were sPLA2-III inh -4.
For COC(=O)[C@]12C[C@H](CC(=O)NCCC(C)C)C(=O)N(Cc3ccco3)C1=C[C@H](C(C)(C)C)O[C@@H]2C the results were sPLA2-III inh -15.
COc1ccc(C2C(C(=O)N3CCCCC3C)CC(=O)N2c2ccc(OC)cc2)cc1 (stereo unspecified) was read as sPLA2-III inh 6.
For COc1ccc(CNc2oc(Cc3cccc4ccccc34)nc2C#N)cc1 the results were sPLA2-III inh -28, ARFGAP1 inhibitor 14, Calb FLC -6, ASAP1 GAP inh 9 and SKKanGAS inh 54*.
Screening CCCCNC(=S)NNC(=O)c1sccc1C returned Calb FLC 13 and SKKanGAS inh 1.
COC(=O)[C@H](C)[C@@H]1C[C@@]1(C)[C@@H](NC(=O)OCc1ccccc1)c1ccccc1 was read as sPLA2-III inh -4, ARFGAP1 inhibitor -2, Calb FLC 1, ASAP1 GAP inh -1 and SKKanGAS inh -1.
O=C(N/N=C/c1cc([N+](=O)[O-])ccc1O)c1ccc2c(c1)OCCO2 was read as sPLA2-III inh 12, ARFGAP1 inhibitor 1, Calb FLC 23, ASAP1 GAP inh -1 and SKKanGAS inh 70*.
COc1ccc(NC(=O)CN(C)C(=O)/C=C/c2cn(-c3ccccc3)nc2-c2ccc(C)cc2)cc1 was read as sPLA2-III inh -24, ARFGAP1 inhibitor 8, Calb FLC 0, ASAP1 GAP inh 15 and SKKanGAS inh 58*.
Cc1ccc(C2C(C(=O)c3cc4ccccc4o3)=C(O)C(=O)N2c2cc(C)on2)cc1 (stereo unspecified) was read as sPLA2-III inh -8, ARFGAP1 inhibitor -9, Calb FLC 25, ASAP1 GAP inh -7 and SKKanGAS inh 59*.
For CCCCNC(=O)NNC(=O)COc1cc(C)cc(C)c1 the results were sPLA2-III inh -19, ARFGAP1 inhibitor -4, Calb FLC 6, ASAP1 GAP inh 3 and SKKanGAS inh -5.
`CC[C@H](C)Cc1cn([C@@H](CCCN=C(NC(=O)OC(C)(C)C)NC(=O)OC(C)(C)C)C(=O)NCCCCCCCCCCC(=O)N2CCN(C(=O)OC(C)(C)C)CC2)nn1` gave Calb FLC 86* and SKKanGAS inh 28.
